Published values from different studies.
Values after ≈ are worked out from the molar mass of the structure shown.

Structure (SMILES) | tested on | test | system | setting | endpoint | result
O=C(Nc1cncc(-c2nc3ccccc3o2)c1)c1ccc(N2CCNCC2)c([N+](=O)[O-])c1 | BJ | cell growth or viability, ATP luminescence | – | – | EC50 | > 20 µM
O=c1cc(-c2ccc(O)cc2)oc2cc(O)cc(O)c12 | Helicobacter pylori | microbial growth, broth dilution | – | 3.9 µg/mL | inhibition | 100%
c1ccc(-c2cccc(Nc3nccc(NC4CCCCC4)n3)c2)cc1 | BJ | cell growth or viability, ATP luminescence | – | 72 h | EC50 | > 5 µM
O=C(O)c1ccc(O)cc1 | Helicobacter pylori | microbial growth, broth dilution | – | 125 µg/mL | inhibition | 100%
CS(=O)(=O)c1ccc([C@@H](O)[C@@H](CF)NC(=O)C(Cl)Cl)cc1 | Salmonella enterica | microbial growth | ENTERITIDIS | 20 h, pH 7.2 | MIC | 8 µg/mL (≈ 22.3 µM)
CNc1ccnc(Nc2cccc(-c3cccnc3)c2)n1 | BJ | cell growth or viability, ATP luminescence | – | 72 h | EC50 | > 20 µM
CC1(C)S[C@@H]2[C@H](NC(=O)[C@H](N)c3ccccc3)C(=O)N2[C@H]1C(=O)O | Salmonella enterica | microbial growth | F98, TYPHIMURIUM | 20 h, pH 7.2 | MIC | 2 µg/mL (≈ 5.72 µM)
CN(c1ccnc(Nc2cccc(-c3cccnc3)c2)n1)C1CCCCC1 | BJ | cell growth or viability, ATP luminescence | – | 72 h | EC50 | > 8 µM
CN(C)[C@@H]1C(O)=C(C(N)=O)C(=O)[C@@]2(O)C(O)=C3C(=O)c4c(O)cccc4[C@@](C)(O)[C@H]3C[C@@H]12 | Salmonella enterica | microbial growth | – | 20 h, pH 5.5 | MIC | 1 µg/mL (≈ 2.25 µM)
CCCCNc1ccnc(Nc2cccc(-c3cccnc3)c2)n1 | BJ | cell growth or viability, ATP luminescence | – | 72 h | EC50 | > 17 µM
CN(C)C/C=C/C(=O)Nc1cc2c(Nc3ccc(F)c(Cl)c3)ncnc2cc1O[C@H]1CCOC1 | KB-C2 | cell growth or viability, ATP luminescence | – | 6 µM, 12 days, 3D culture | viability | 92.7%
O=c1cc(-c2ccc(O)c(O)c2)oc2cc(O)cc(O)c12 | Helicobacter pylori | microbial growth, broth dilution | – | 1.95 µg/mL | inhibition | 89.3%
CO/N=C(\C(=O)N[C@@H]1C(=O)N2C(C(=O)O)=C(CSc3nc(=O)c(=O)[nH]n3C)CS[C@H]12)c1csc(N)n1 | Salmonella enterica | microbial growth | F98, TYPHIMURIUM | 20 h, pH 7.2 | MIC | 0.125 µg/mL (≈ 0.225 µM)
